Test results reported in paper PMC3082000 (Bioorganic & medicinal chemistry letters, 2010).
pEC50: −log10 of the molar value. Values belong to the molecule of their own block, whether it stands above or below them.

Key:
solubility = type: physicochemical
M1 [1] = target: T1, M1 (Rattus norvegicus, UniProt P08482); assay: real-time cell-based calcium-mobilization assay, M1 PAM
T1 sequence (P08482 1-460): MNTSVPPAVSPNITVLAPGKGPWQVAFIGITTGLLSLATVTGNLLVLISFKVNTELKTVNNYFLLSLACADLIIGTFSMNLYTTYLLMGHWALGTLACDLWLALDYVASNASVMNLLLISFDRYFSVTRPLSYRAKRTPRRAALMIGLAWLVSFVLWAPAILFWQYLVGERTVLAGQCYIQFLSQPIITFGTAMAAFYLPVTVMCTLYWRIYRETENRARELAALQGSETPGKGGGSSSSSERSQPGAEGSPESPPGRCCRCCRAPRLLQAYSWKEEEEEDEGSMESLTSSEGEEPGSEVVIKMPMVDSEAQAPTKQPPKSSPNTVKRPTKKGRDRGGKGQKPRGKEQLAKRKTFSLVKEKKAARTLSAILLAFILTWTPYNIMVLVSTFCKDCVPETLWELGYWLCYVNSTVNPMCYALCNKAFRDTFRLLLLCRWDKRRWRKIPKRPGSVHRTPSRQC

M2-M5 = assay: counter-screening against M2-M5; type: cell-based; conditions: read-out: M2-M5 EC50; selectivity counter-screen
[2] = system: biogenic amines (D2, H-HT2B, etc…); assay: Lead Profile screen at Ricerca, radioligand binding
TREx293-hM1 cells = assay: APP processing: M1-stimulated APPsα release, Western blot; type: cell-based, human; conditions: for APPsα release, in combination with low dose CCh: 2 μM with 100 nM CCh
Outline: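 Stable human M1-overexpressing TREx293 cells, plated 2 days before use, were pretreated 15 min with 2 μM test compound or DMSO. Carbachol (100 nM or 10 μM) was then added, and medium was conditioned 1 h at 37°C. Endogenous APPsα in conditioned medium was detected by Western blot.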

M1-M5 = assay: Lead Profile screen at Ricerca, orthosteric binding
[3] = cited from earlier work
M1 [4] = target: T1, M1; conditions: cited from earlier work

Structure (SMILES): Cc1cc(NC(=O)CS(=O)(=O)c2cn(Cc3cccc(-c4cn[nH]c4)c3)c3cc(F)cc(F)c23)no1 [15e]
pEC50 (M2-M5): < 4.52

Structure (SMILES): Cn1cc(-c2ccc(CN3C(=O)C(=O)c4ccccc43)c(F)c2)cn1 [compound 3]
brainAUC/plasmaAUC [3]: ~0.1
efficacy (% ACh Max) (M1 [4]): 60 % ACh Max

Structure (SMILES): Cc1cc(NC(=O)CS(=O)(=O)c2cn(Cc3ccccc3Cl)c3ccccc23)no1 [compound 7]
pEC50 (M2-M5): < 4.52

Second part, led by results:

solubility (solubility): poor
Structure (SMILES): Cc1cc(NC(=O)CS(=O)(=O)c2cn(Cc3cccc(Br)c3)c3ccccc23)no1 [13g]

M1 EC50 (M1 [1]; average of at least three independent determinations): inactive
Structure (SMILES): CCC(C)n1cc(-c2cccc(Cn3cc(S(=O)(=O)CC(=O)Nc4cc(C)on4)c4ccccc43)c2)cn1 (stereo not drawn) [14c]

selectivity versus the biogenic amines [2]: selective
orthosteric binding at M1-M5 (M1-M5): no orthosteric binding
improvement in potency (M1 [1]; relative to the non-fluorinated bromine analog): ~3 fold
Structure (SMILES): Cc1cc(NC(=O)CS(=O)(=O)c2cn(Cc3cc(Br)ccc3F)c3ccccc23)no1 [15j, 2-((1-(5-bromo-2-fluorobenzyl)-1H-indol-3-yl)sulfonyl)-N-(5-methylisoxazol-3-yl)acetamide]
APPsα release, in combination with low dose CCh (TREx293-hM1 cells; TREx293-hM1 cells, listed as ML169): potentiates the CCh-mediated non-amyloidogenic APPsα release to the same degree as 10 μM CCh
APPsα release, in combination with low dose CCh (TREx293-hM1 cells; TREx293-hM1 cells, listed as VU04505652): potentiates the CCh-mediated non-amyloidogenic APPsα release
APPsα release, compound alone (TREx293-hM1 cells; 2 μM, TREx293-hM1 cells): no effect
pEC50 (M2-M5): < 4.52

soluble APP (APPsα) (TREx293-hM1 cells; 100 nM): modest increase
soluble APP (APPsα) (TREx293-hM1 cells; 10 μM): significant increase
Structure (SMILES): C[N+](C)(C)CCOC(N)=O [carbachol, reference compound]
